Reference: PMC9302689 (British Journal of Clinical Pharmacology, 2022)

System: healthy male subjects
Assay: Pharmaco-EEG
Assay type: in vivo, human
Conditions: 12-hour post-dose period
Summary of the method: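 Continuous EEG was recorded from 21 electrodes placed by the 10–20 system, with mastoid electrodes replacing the earlobe ones. Recordings followed IPEG guidelines, twice pre-dose and at 0.5–10 h post-dose. Power spectra for Fz-Cz and Pz-O derivations were split into bands to give total band power (μV). Values were ln-transformed, analysed by MMRM over 12 h against pooled placebo, and back-transformed.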

CN1CCC23CCCCC2C1Cc1ccc(C(N)=O)cc13 (stereo not drawn) [ALKS 7119, (9α, 13α)‐17‐methylmorphinan‐3‐carboxamide]
Alpha-power Fz-Cz, LSM CFB (3 mg single oral dose): 0.01 Hz | Alpha-power Fz-Cz, estimate of difference compared to placebo (3 mg single oral dose): 0 [−0.97, 0.97] P = 1.00 Hz | Alpha-power Pz-Oz, LSM CFB (3 mg single oral dose): −0.06 Hz | Alpha-power Pz-Oz, estimate of difference compared to placebo (3 mg single oral dose): −0.16 [−0.41, 0.10] P = .23 Hz | Beta-power Fz-Cz, LSM CFB (3 mg single oral dose): 0.03 Hz | Beta-power Fz-Cz, estimate of difference compared to placebo (3 mg single oral dose): −0.09 [−0.31, 0.14] P = .45 Hz | Beta-power Pz-Oz, LSM CFB (3 mg single oral dose): −0.03 Hz | Beta-power Pz-Oz, estimate of difference compared to placebo (3 mg single oral dose): −0.16 [−0.36, 0.04] P = .11 Hz | Delta-power Fz-Cz, LSM CFB (3 mg single oral dose): 0 Hz | Delta-power Fz-Cz, estimate of difference compared to placebo (3 mg single oral dose): −0.11 [−0.32, 0.10] P = .32 Hz | Delta-power Pz-Oz, LSM CFB (3 mg single oral dose): −0.12 Hz | Delta-power Pz-Oz, estimate of difference compared to placebo (3 mg single oral dose): −0.18 [−0.41, 0.05] P = .12 Hz | Gamma-power Fz-Cz, LSM CFB (3 mg single oral dose): 0.05 Hz | Gamma-power Fz-Cz, estimate of difference compared to placebo (3 mg single oral dose): −0.04 [−0.25, 0.16] P = .66 Hz | Gamma-power Pz-Oz, LSM CFB (3 mg single oral dose): 0.09 Hz | Gamma-power Pz-Oz, estimate of difference compared to placebo (3 mg single oral dose): −0.12 [−0.37, 0.13] P = .35 Hz | Theta-power Fz-Cz, LSM CFB (3 mg single oral dose): −0.06 Hz | Theta-power Fz-Cz, estimate of difference compared to placebo (3 mg single oral dose): −0.14 [−0.36, 0.09] P = .23 Hz | Theta-power Pz-Oz, LSM CFB (3 mg single oral dose): −0.1 Hz | Theta-power Pz-Oz, estimate of difference compared to placebo (3 mg single oral dose): −0.17 [−0.40, 0.06] P = .15 Hz | Alpha-power Fz-Cz, LSM CFB (10 mg single oral dose): 0.09 Hz | Alpha-power Fz-Cz, estimate of difference compared to placebo (10 mg single oral dose): 0.15 [−0.94, 1.24] P = .79 Hz | Alpha-power Pz-Oz, LSM CFB (10 mg single oral dose): 0.11 Hz | Alpha-power Pz-Oz, estimate of difference compared to placebo (10 mg single oral dose): 0.01 [−0.25, 0.27] P = .94 Hz | Beta-power Fz-Cz, LSM CFB (10 mg single oral dose): 0.08 Hz | Beta-power Fz-Cz, estimate of difference compared to placebo (10 mg single oral dose): −0.03 [−0.26, 0.19] P = .78 Hz | Beta-power Pz-Oz, LSM CFB (10 mg single oral dose): 0.14 Hz | Beta-power Pz-Oz, estimate of difference compared to placebo (10 mg single oral dose): 0.01 [−0.19, 0.21] P = .91 Hz | Delta-power Fz-Cz, LSM CFB (10 mg single oral dose): 0.05 Hz | Delta-power Fz-Cz, estimate of difference compared to placebo (10 mg single oral dose): −0.05 [−0.26, 0.16] P = .65 Hz | Delta-power Pz-Oz, LSM CFB (10 mg single oral dose): 0.07 Hz | Delta-power Pz-Oz, estimate of difference compared to placebo (10 mg single oral dose): 0.01 [−0.23, 0.24] P = .96 Hz | Gamma-power Fz-Cz, LSM CFB (10 mg single oral dose): 0.09 Hz | Gamma-power Fz-Cz, estimate of difference compared to placebo (10 mg single oral dose): −0.01 [−0.21, 0.21] P = .95 Hz | Gamma-power Pz-Oz, LSM CFB (10 mg single oral dose): 0.13 Hz | Gamma-power Pz-Oz, estimate of difference compared to placebo (10 mg single oral dose): −0.08 [−0.33, 0.17] P = .54 Hz | Theta-power Fz-Cz, LSM CFB (10 mg single oral dose): 0.02 Hz | Theta-power Fz-Cz, estimate of difference compared to placebo (10 mg single oral dose): −0.05 [−0.28, 0.18] P = .65 Hz | Theta-power Pz-Oz, LSM CFB (10 mg single oral dose): 0.04 Hz | Theta-power Pz-Oz, estimate of difference compared to placebo (10 mg single oral dose): −0.03 [−0.26, 0.20] P = .79 Hz | Alpha-power Fz-Cz, LSM CFB (25 mg single oral dose): −0.01 Hz | Alpha-power Pz-Oz, LSM CFB (25 mg single oral dose): −0.01 Hz | Alpha-power Pz-Oz, estimate of difference compared to placebo (25 mg single oral dose): −0.11 [−0.36, 0.15] P = .41 Hz | Beta-power Fz-Cz, LSM CFB (25 mg single oral dose): 0.05 Hz | Beta-power Fz-Cz, estimate of difference compared to placebo (25 mg single oral dose): −0.06 [−0.28, 0.16] P = .58 Hz | Beta-power Pz-Oz, LSM CFB (25 mg single oral dose): 0.08 Hz | Beta-power Pz-Oz, estimate of difference compared to placebo (25 mg single oral dose): −0.04 [−0.24, 0.15] P = .66 Hz | Delta-power Fz-Cz, LSM CFB (25 mg single oral dose): −0.04 Hz | Delta-power Fz-Cz, estimate of difference compared to placebo (25 mg single oral dose): −0.14 [−0.35, 0.07] P = .19 Hz | Delta-power Pz-Oz, LSM CFB (25 mg single oral dose): 0 Hz | Delta-power Pz-Oz, estimate of difference compared to placebo (25 mg single oral dose): −0.06 [−0.31, 0.17] P = .61 Hz | Gamma-power Fz-Cz, LSM CFB (25 mg single oral dose): 0.06 Hz | Gamma-power Fz-Cz, estimate of difference compared to placebo (25 mg single oral dose): −0.04 [−0.04, 0.16] P = .69 Hz | Gamma-power Pz-Oz, LSM CFB (25 mg single oral dose): 0.16 Hz | Gamma-power Pz-Oz, estimate of difference compared to placebo (25 mg single oral dose): −0.05 [−0.30, 0.20] P = .70 Hz | Theta-power Fz-Cz, LSM CFB (25 mg single oral dose): −0.06 Hz | Theta-power Fz-Cz, estimate of difference compared to placebo (25 mg single oral dose): −0.13 [−0.36, 0.09] P = .24 Hz | Theta-power Pz-Oz, LSM CFB (25 mg single oral dose): −0.04 Hz | Theta-power Pz-Oz, estimate of difference compared to placebo (25 mg single oral dose): −0.11 [−0.35, 0.12] P = .33 Hz | Alpha-power Fz-Cz, LSM CFB (50 mg single oral dose): 0.08 Hz | Alpha-power Fz-Cz, estimate of difference compared to placebo (50 mg single oral dose): 0.13 [−0.81, 1.07] P = .79 Hz | Alpha-power Pz-Oz, LSM CFB (50 mg single oral dose): 0.03 Hz | Alpha-power Pz-Oz, estimate of difference compared to placebo (50 mg single oral dose): −0.06 [−0.32, 0.19] P = .62 Hz | Beta-power Fz-Cz, LSM CFB (50 mg single oral dose): 0.04 Hz | Beta-power Fz-Cz, estimate of difference compared to placebo (50 mg single oral dose): −0.07 [−0.31, 0.15] P = .51 Hz | Beta-power Pz-Oz, LSM CFB (50 mg single oral dose): 0.13 Hz | Beta-power Pz-Oz, estimate of difference compared to placebo (50 mg single oral dose): 0 [−0.20, 0,20] P = 1.00 Hz | Delta-power Fz-Cz, LSM CFB (50 mg single oral dose): 0 Hz | Delta-power Fz-Cz, estimate of difference compared to placebo (50 mg single oral dose): −0.10 [−0.31, 0.11] P = .34 Hz | Delta-power Pz-Oz, LSM CFB (50 mg single oral dose): 0.08 Hz | Delta-power Pz-Oz, estimate of difference compared to placebo (50 mg single oral dose): 0.02 [−0.21, 0.25] P = .87 Hz | Gamma-power Fz-Cz, LSM CFB (50 mg single oral dose): 0.01 Hz | Gamma-power Fz-Cz, estimate of difference compared to placebo (50 mg single oral dose): −0.09 [−0.31, 0.11] P = .39 Hz | Gamma-power Pz-Oz, LSM CFB (50 mg single oral dose): 0.08 Hz | Gamma-power Pz-Oz, estimate of difference compared to placebo (50 mg single oral dose): −0.12 [−0.38, 0.13] P = .33 Hz | Theta-power Fz-Cz, LSM CFB (50 mg single oral dose): 0.02 Hz | Theta-power Fz-Cz, estimate of difference compared to placebo (50 mg single oral dose): −0.05 [−0.28, 0.17] P = .64 Hz | Theta-power Pz-Oz, LSM CFB (50 mg single oral dose): 0.08 Hz | Theta-power Pz-Oz, estimate of difference compared to placebo (50 mg single oral dose): 0.01 [−0.23, 0.24] P = .95 Hz | Alpha-power Fz-Cz, LSM CFB (75 mg single oral dose): 0.16 Hz | Alpha-power Fz-Cz, estimate of difference compared to placebo (75 mg single oral dose): 0.32 [−0.64, 1.29] P = .51 Hz | Alpha-power Pz-Oz, LSM CFB (75 mg single oral dose): 0.14 Hz | Alpha-power Pz-Oz, estimate of difference compared to placebo (75 mg single oral dose): 0.04 [−0.22, 0.30] P = .75 Hz | Beta-power Fz-Cz, LSM CFB (75 mg single oral dose): 0.21 Hz | Beta-power Fz-Cz, estimate of difference compared to placebo (75 mg single oral dose): 0.09 [−0.13, 0.32] P = .40 Hz | Beta-power Pz-Oz, LSM CFB (75 mg single oral dose): 0.17 Hz | Beta-power Pz-Oz, estimate of difference compared to placebo (75 mg single oral dose): 0.04 [−0.16, 0.24] P = .69 Hz | Delta-power Fz-Cz, LSM CFB (75 mg single oral dose): 0.17 Hz | Delta-power Fz-Cz, estimate of difference compared to placebo (75 mg single oral dose): 0.06 [−0.15, 0.27] P = .55 Hz | Delta-power Pz-Oz, LSM CFB (75 mg single oral dose): 0.1 Hz | Delta-power Pz-Oz, estimate of difference compared to placebo (75 mg single oral dose): 0.04 [−0.21, 0.27] P = .76 Hz | Gamma-power Fz-Cz, LSM CFB (75 mg single oral dose): 0.27 Hz | Gamma-power Fz-Cz, estimate of difference compared to placebo (75 mg single oral dose): 0.17 [−0.03, 0.37] P = .10 Hz | Gamma-power Pz-Oz, LSM CFB (75 mg single oral dose): 0.27 Hz | Gamma-power Pz-Oz, estimate of difference compared to placebo (75 mg single oral dose): 0.06 [−0.19, 0.32] P = .64 Hz | Theta-power Fz-Cz, LSM CFB (75 mg single oral dose): 0.18 Hz | Theta-power Fz-Cz, estimate of difference compared to placebo (75 mg single oral dose): 0.11 [−0.12, 0.33] P = .34 Hz
